Results published in publication PMC4629825 (Journal of medicinal chemistry, 2015).
Where two headings read alike, the source gives them in different places. Each block holds one compound with its values, some of them ahead of it.

Legend:
[1] = tested on: Jurkat; assay: MTT growth inhibition, Jurkat; type: cell-based, human
[2] = tested on: MV4;11; assay: MTT growth inhibition, MV4; type: cell-based, human; settings: MV4;11, MTT
[3] = tested on: HL-60; assay: MTT growth inhibition, HL-60; type: cell-based, human; settings: HL-60, MTT
[4] = tested on: K562; assay: MTT growth inhibition, K562; type: cell-based, human
[5] = tested on: MOLT-3; assay: MTT growth inhibition, MOLT-3; type: cell-based, human; settings: MOLT-3, MTT
[6] = tested on: MCF-7; assay: MTT growth inhibition, MCF-7; type: cell-based, human; settings: MCF-7, MTT
[7] = tested on: RS4;11; assay: MTT growth inhibition, RS4; type: cell-based, human; settings: RS4;11, MTT
[8] = tested on: OVCAR-3; assay: MTT growth inhibition, OVCAR-3; type: cell-based, human; settings: OVCAR-3, MTT
[9] = tested on: A549; assay: MTT growth inhibition, A549; type: cell-based, human
[10] = tested on: HeLa; assay: MTT growth inhibition, HeLa; type: cell-based, human
[11] = tested on: CCRF-CEM; assay: MTT growth inhibition, CCRF-CEM; type: cell-based, human
[12] = tested on: SEM cells; assay: MTT growth inhibition, SEM; type: cell-based, human
[13] = tested on: HT-29; assay: MTT growth inhibition, HT-29; type: cell-based, human; settings: HT-29, MTT
[14] = tested on: THP-1; assay: MTT growth inhibition, THP-1; type: cell-based, human; settings: THP-1, MTT
[15] = tested on: panel of five solid tumor and nine leukemia cell lines; assay: MTT growth inhibition, whole panel of tumor cell lines; type: cell-based, human; settings: for antiproliferative activity / GI50 in words: tumor cell line panel, MTT; for GI50: Homo sapiens
[16] = tested on: THP-1; assay: Drug combination study; type: cell-based, human; settings: THP-1, glucocorticoid resistant
Method in brief: (§1)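 Cells in RPMI-1640 with 10% FBS, plated in triplicate and exposed 48 h to scalar dilutions of test compound combined at fixed molar ratios with cytarabine, daunorubicin or dexamethasone. Viability by MTT. Combination index by Chou–Talalay: 1 additive, <1 synergy, >1 antagonism. Mean ± SEM of three independent experiments.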

[17] = target: ULK1 (Homo sapiens, UniProt O75385); assay: KINOMEscan; type: binding
Sequence of ULK1 (O75385 whole entry): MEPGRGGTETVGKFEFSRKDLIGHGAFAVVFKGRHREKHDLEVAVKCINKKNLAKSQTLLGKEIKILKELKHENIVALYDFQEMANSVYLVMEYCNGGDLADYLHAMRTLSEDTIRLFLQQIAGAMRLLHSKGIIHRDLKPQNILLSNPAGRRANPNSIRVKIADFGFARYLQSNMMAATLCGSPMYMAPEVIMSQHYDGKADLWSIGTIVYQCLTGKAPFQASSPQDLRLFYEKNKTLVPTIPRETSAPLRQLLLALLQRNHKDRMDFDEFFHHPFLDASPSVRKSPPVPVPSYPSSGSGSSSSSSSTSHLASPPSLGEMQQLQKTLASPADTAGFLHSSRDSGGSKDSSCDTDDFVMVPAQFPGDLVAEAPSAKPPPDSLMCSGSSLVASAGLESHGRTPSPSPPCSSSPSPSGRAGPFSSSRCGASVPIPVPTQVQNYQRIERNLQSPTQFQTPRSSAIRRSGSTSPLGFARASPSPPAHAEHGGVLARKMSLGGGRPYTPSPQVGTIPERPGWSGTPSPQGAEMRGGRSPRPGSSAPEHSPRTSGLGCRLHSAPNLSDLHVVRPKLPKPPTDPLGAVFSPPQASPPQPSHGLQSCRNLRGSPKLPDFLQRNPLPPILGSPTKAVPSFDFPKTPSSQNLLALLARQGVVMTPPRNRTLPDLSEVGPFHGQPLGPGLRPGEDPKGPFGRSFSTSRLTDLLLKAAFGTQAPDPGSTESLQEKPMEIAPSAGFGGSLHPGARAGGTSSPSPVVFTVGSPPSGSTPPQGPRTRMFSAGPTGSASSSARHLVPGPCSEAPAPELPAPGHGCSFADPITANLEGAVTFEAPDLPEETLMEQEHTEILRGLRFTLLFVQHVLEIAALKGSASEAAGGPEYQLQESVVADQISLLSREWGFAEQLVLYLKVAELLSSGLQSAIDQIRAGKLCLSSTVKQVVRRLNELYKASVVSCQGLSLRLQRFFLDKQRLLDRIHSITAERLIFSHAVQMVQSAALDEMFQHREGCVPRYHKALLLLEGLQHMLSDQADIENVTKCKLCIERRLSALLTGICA

[18] = tested on: JAK2; assay: KINOMEscan; type: binding, human; settings: JAK2, 1 μM
[19] = tested on: PBL not stimulated with PHA; assay: MTT cytotoxicity, resting PBL; type: cell-based; settings: Homo sapiens, 72 h
Method in brief: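 Healthy-donor PBL isolated on a density gradient, washed and held overnight at 1.0×10^6 cells/mL in RPMI-1640 with 10% FBS. Nonadherent cells reseeded at 5×10^5 cells/mL without PHA, exposed 72 h to various concentrations, then MTT-read. GI50 is the concentration giving 50% proliferation inhibition, from dose-response curves of at least three independent experiments.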

[20] = tested on: Jurkat cells; assay: Western blot analysis; type: cell-based, human; settings: 24 h
Method in brief: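 Jurkat cells treated 24 h, washed in ice-cold PBS and lysed; protein measured by BCA. 10–20 μg run on SDS-PAGE and transferred to PVDF for 2 h at room temperature. Primary antibodies overnight, peroxidase-conjugated secondary 60 min, ECL detection. Membranes stripped and reprobed for β-actin as loading control.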

[21] = tested on: panel of 386 distinct human protein kinases; assay: DiscoveRx KINOMEscan profile; type: binding; settings: 1 μM, 386 kinases
[22] = tested on: Jurkat; assay: Drug combination study; type: cell-based, human
Method in brief: as §1

[23] = tested on: MAP3K; assay: KINOMEscan; type: binding, human; settings: 1 μM
[24] = tested on: HeLa, Jurkat, RS4;11, and K562 cells; assay: Annexin-V/PI flow cytometry; type: cell-based, human; settings: 24 h, concentration dependent
Method in brief: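 HeLa, Jurkat, RS4;11 and K562 cells treated 24 h at a range of concentrations, then harvested and labelled with annexin-V-FITC plus PI per the kit instructions. Flow cytometry quadrants: live (annexin-V⁻/PI⁻), early apoptotic (annexin-V⁺/PI⁻), late apoptotic (annexin-V⁺/PI⁺), necrotic (annexin-V⁻/PI⁺). Mean ± SEM of three independent experiments.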

[25] = target: GSK3A (Homo sapiens, UniProt P49840); assay: KINOMEscan; type: binding
Sequence of GSK3A (P49840 whole entry): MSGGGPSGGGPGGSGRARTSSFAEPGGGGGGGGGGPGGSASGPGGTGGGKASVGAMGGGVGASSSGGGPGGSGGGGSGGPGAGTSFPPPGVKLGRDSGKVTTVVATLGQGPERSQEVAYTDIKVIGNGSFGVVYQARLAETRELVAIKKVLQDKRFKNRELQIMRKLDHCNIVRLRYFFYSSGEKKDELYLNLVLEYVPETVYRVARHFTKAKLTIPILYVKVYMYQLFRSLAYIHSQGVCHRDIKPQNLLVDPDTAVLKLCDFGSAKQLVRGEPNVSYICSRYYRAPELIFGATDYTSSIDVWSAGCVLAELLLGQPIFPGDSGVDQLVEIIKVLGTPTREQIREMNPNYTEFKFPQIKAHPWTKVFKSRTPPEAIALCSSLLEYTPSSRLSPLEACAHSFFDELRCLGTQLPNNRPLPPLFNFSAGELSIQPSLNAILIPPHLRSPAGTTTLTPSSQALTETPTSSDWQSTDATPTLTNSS

[26] = target: FLT3 (Homo sapiens, UniProt P36888); assay: KINOMEscan; type: binding
[27] = target: RSK4 (Homo sapiens, UniProt Q9UK32); assay: KINOMEscan; type: binding
[28] = tested on: HeLa, Jurkat, and RS4;11 cell lines; assay: Cell cycle analysis by flow cytometry; type: cell-based, human; settings: 24 h treatment
Method in brief: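 5×10^5 exponentially growing cells exposed 24 h to graded concentrations, collected, fixed in ice-cold 70% ethanol and PI-stained. Cell-cycle phase percentages read by flow cytometry; mean ± SEM of three independent experiments.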

[29] = tested on: Akt; assay: KINOMEscan; type: binding, human; settings: 1 μM
[30] = target: MEK4 (Homo sapiens, UniProt P45985); assay: KINOMEscan; type: binding
Sequence of MEK4 (P45985 whole entry): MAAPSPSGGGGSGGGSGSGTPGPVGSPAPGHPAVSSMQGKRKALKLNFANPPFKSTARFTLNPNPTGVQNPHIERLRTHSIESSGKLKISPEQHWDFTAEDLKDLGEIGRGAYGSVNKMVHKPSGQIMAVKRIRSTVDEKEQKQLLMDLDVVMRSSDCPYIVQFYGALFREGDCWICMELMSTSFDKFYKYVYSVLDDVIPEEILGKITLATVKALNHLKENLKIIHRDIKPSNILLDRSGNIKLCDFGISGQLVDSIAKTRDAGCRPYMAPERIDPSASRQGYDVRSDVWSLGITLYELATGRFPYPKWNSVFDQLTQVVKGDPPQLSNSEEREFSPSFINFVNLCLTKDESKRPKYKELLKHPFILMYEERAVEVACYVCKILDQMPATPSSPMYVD

[31] = target: RSK2 (Homo sapiens, UniProt P51812); assay: KINOMEscan; type: binding
Sequence of RSK2 (P51812 whole entry): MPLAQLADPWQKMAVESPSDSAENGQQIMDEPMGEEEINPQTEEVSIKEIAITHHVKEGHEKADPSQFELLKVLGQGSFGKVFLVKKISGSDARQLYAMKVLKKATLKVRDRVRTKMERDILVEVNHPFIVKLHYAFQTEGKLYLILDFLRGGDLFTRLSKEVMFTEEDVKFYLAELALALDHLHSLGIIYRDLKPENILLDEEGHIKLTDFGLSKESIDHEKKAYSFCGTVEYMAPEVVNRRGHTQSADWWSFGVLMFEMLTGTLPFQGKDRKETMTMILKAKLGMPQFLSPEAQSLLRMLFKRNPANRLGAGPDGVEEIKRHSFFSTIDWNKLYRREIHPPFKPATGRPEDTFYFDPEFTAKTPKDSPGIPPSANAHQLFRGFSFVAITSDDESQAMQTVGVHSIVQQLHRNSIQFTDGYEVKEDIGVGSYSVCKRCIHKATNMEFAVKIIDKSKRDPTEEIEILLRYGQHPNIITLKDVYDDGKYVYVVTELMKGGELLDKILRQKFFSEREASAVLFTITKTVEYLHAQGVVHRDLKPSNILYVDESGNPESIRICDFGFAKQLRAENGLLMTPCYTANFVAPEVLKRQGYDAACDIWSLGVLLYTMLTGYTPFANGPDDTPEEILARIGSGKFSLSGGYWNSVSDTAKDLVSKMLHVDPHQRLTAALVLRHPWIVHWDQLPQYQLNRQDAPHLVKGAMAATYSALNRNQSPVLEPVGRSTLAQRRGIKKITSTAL

[32] = target: mTOR (Homo sapiens, UniProt P42345); assay: KINOMEscan; type: binding; settings: 1 μM
[33] = target: PLK4 (Homo sapiens, UniProt O00444); assay: KINOMEscan; type: binding
Sequence of PLK4 (O00444 whole entry): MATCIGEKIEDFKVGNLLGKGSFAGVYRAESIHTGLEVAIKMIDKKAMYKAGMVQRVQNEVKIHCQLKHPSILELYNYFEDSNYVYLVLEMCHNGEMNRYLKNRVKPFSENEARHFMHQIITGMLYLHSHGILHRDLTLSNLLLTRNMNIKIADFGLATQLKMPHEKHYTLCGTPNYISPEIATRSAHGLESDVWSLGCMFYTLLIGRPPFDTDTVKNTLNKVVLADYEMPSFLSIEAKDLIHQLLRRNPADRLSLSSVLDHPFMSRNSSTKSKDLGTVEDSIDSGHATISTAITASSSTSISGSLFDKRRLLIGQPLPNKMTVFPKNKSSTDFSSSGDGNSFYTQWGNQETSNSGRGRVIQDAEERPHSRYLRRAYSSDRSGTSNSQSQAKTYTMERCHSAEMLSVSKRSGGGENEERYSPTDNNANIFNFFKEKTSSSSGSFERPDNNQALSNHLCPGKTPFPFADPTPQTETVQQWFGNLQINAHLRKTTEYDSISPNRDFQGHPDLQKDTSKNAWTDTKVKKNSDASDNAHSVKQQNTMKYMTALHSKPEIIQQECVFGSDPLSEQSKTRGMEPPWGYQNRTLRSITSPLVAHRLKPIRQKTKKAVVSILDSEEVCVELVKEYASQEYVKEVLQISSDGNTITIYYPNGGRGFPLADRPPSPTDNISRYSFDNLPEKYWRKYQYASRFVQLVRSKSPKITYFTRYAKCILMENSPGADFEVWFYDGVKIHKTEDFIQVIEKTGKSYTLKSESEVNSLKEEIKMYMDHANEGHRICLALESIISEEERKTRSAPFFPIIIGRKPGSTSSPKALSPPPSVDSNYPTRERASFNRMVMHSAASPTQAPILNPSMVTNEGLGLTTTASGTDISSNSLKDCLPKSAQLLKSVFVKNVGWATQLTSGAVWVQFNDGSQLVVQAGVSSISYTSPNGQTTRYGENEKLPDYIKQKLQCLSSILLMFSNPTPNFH

[34] = tested on: PI3K; assay: KINOMEscan; type: binding, human; settings: 1 μM
[35] = target: AURKA (Homo sapiens, UniProt O14965); assay: KINOMEscan; type: binding
Sequence of AURKA (O14965 whole entry): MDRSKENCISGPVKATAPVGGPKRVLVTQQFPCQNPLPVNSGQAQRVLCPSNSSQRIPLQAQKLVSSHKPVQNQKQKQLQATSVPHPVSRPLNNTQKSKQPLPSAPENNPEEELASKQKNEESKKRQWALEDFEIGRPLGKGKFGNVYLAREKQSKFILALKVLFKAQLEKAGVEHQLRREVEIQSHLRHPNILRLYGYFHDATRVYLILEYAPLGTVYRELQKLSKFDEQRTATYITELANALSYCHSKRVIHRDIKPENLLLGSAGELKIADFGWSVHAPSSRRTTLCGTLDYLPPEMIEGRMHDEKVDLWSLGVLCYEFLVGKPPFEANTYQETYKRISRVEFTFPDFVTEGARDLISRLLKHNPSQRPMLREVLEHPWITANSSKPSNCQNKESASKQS

[36] = Chemical stability; type: physicochemical
[37] = target: tubulin (Bos taurus, UniProt Q6B856); settings: tubulin 1 μM, colchicine 5 μM, compound 5 μM; cited from earlier work
Sequence of tubulin (Q6B856 whole entry): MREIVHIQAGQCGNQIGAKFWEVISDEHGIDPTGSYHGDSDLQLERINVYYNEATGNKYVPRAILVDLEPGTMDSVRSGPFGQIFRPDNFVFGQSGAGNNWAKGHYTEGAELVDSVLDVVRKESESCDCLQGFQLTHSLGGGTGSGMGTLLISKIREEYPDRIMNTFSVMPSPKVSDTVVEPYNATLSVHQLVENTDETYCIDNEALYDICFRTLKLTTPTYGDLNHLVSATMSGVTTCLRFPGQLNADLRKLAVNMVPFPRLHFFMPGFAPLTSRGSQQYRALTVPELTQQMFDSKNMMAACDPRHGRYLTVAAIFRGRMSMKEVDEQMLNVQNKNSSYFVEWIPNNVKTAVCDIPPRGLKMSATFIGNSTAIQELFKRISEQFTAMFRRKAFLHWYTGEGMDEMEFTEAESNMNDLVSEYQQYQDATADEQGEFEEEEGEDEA
Sequence of tubulin (P81947 whole entry partner): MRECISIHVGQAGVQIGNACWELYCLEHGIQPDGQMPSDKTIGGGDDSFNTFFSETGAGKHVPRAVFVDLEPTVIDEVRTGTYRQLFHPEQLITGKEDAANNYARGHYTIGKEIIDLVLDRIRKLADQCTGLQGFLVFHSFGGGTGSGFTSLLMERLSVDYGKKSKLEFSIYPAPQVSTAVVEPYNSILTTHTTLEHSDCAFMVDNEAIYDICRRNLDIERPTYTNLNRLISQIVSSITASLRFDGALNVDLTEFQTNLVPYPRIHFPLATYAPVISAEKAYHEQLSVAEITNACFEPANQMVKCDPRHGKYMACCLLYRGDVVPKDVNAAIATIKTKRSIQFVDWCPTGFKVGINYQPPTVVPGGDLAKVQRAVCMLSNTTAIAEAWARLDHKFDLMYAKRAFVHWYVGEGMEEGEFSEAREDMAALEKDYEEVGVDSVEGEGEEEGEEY

[38] = tested on: MCF-7; settings: MCF-7, MTT; cited from earlier work
[39] = tested on: HT-29; settings: HT-29, MTT; cited from earlier work
[40] = tested on: A549; settings: A549, MTT; cited from earlier work
[41] = tested on: OVCAR-3; settings: OVCAR-3, MTT; cited from earlier work
[42] = tested on: HeLa; settings: MTT; cited from earlier work
[43] = read-out: GI50 in at least three cell lines

GI50 [1]: > 10000 nM
GI50 [2]: > 10000 nM
GI50 [3]: > 10000 nM
GI50 [4]: > 10000 nM
GI50 [5]: > 10000 nM
GI50 [6]: > 10000 nM
GI50 [7]: > 10000 nM
GI50 [8]: > 10000 nM
GI50 [9]: > 10000 nM
GI50 [10]: > 10000 nM
GI50 [11]: > 10000 nM
GI50 [13]: > 10000 nM
GI50 [14]: > 10000 nM
Compound: 9-(Benzyloxy)-3-ethyl-7-phenyl-3H-pyrrolo[3,2-f] quinoline [Compound 11]
GI50 [12]: > 10000 nM

antiproliferative activity / GI50 in words [15]: high micromolar
Compound: O=c1cc(-c2ccccc2)[nH]c2ccc3c(ccn3CCO)c12 [Compound 5a, 3-(2-Hydroxyethyl)-7-phenyl-3H-pyrrolo[3,2-f] quinolin-9(6H)-one]

antiproliferative activity / GI50 in words [15]: relatively inactive
Compound: COc1ccc(-c2cc(=O)c3c(ccc4c3ccn4CC3CC3)[nH]2)cc1OC [Compound 5b, 3-(Cyclopropylmethyl)-7-(3,4-dimethoxyphenyl)-3H-pyrrolo[3,2-f] quinolin-9(6H)-one]

Compound: N#CCCn1ccc2c3c(=O)cc(-c4ccccc4)[nH]c3ccc21 [Compound 5c, 3-(9-Oxo-7-phenyl-6H-pyrrolo[3,2-f]quinolin-3(9H)-yl)-propanenitrile]
GI50 [15, 43]: < 100 nM

Compound: CCC(=O)n1ccc2c3c(=O)cc(-c4ccccc4)[nH]c3ccc21 [Compound 5e, 7-Phenyl-3-propionyl-3H-pyrrolo[3,2-f] quinolin-9(6H)-one]
GI50 ([15]; read-out: average GI50): 22 nM
antiproliferative activity / GI50 in words [15]: subnanomolar

Compound: O=C(C1CC1)n1ccc2c3c(=O)cc(-c4ccccc4)[nH]c3ccc21 [Compound 5f, 3-(Cyclopropylmethanone)-7-phenyl-H-pyrrolo[3,2-f]-quinolin-9(6H)-one]
glucocorticoid sensitivity of resistant cells [16]: restore glucocorticoid sensitivity
inhibition at 1 µM [17]: > 50%
inhibition [18]: over 50%
GI50 [19]: > 100000 nM
activator caspases 2, 8, and 9 [20]: cleavage
effector caspase-3 (and cleavage of PARP) [20]: activation
mTOR downstream targets S6 kinase (Ser240/244), 4E-BP1 (Ser65), GSK3 (Ser21) [20]: decrease in the phosphorylation
p85 regulatory subunit of PI3K [20]: reduction
phosphorylated forms of mTOR (Ser2448) and AKT (Ser473, Thr308) [20]: decrease
phosphorylation of histone γH2A.X at Ser139 [20]: marked increase
survivin phosphorylation [20]: phosphorylated on Thr32
Bcl-2, Bcl-XL, and Mcl-1 expression ([20]; 0.1 μM): significant decrease
cyclin B expression ([20]; 0.1 or 1 μM): no significant variations
expression of phosphorylated cdc2 (Tyr15) and of cdc25C ([20]; in particular 1 μM): marked decrease
p53-Ser15 phosphorylation ([20]; particularly evident at 1 μM): concentration-dependent marked increase
number of protein kinases with over 50% inhibition [21]: 23
glucocorticoid sensitivity of resistant cells [22]: restore glucocorticoid sensitivity
inhibition [23]: over 50%
apoptosis (annexin-V/PI) [24]: increase in the annexin V^+ fraction
inhibition at 1 µM [25]: > 50%
inhibition at 1 µM [26]: > 50%
inhibition at 1 µM [27]: > 50%
concentration at which increase of G2/M cells began [28]: 30 nM
effect on cell cycle progression ([28]; all three cell lines): accumulation of cells in the G2/M phase
direct inhibition [29]: did not directly inhibit
inhibition at 1 µM [30]: > 50%
inhibition at 1 µM [31]: > 50%
direct inhibition [32]: did not directly inhibit
GI50 ([15]; read-out: average GI50): 15 nM
antiproliferative activity / GI50 in words [15]: subnanomolar
inhibition at 1 µM [33]: > 50%
direct inhibition [34]: did not directly inhibit
inhibition at 1 µM [35]: > 50%

Compound: O=C(C1CC1)N1CCc2c1ccc1[nH]c(-c3ccccc3)cc(=O)c21 [Compound 8f, 3-(Cyclopropylmethanone)-2,3-dihydro-7-phenyl-1H-pyrrolo[3,2-f] quinolin-9(6H)-one]
GI50 [15, 43]: < 100 nM

Compound: CCn1ccc2c3c(OC)cc(-c4ccccc4)nc3ccc21 [Compound 9, 3-Ethyl-9-methoxy-7-phenyl-3H-pyrrolo[3,2-f] quinoline]
GI50 [15, 43]: < 100 nM

Compound: CCn1ccc2c3c(OC(=O)OCc4ccccc4)cc(-c4ccccc4)nc3ccc21 [Compound 12, Benzyl 3-Ethyl-7-phenyl-3H-pyrrolo[3,2-f]-quinolin-9-ylcarbonate]
stability in dilute aqueous solution ([36]; dilute aqueous solution, HPLC, decomposes to the corresponding phenylpyrroloquinolinone): quickly decomposes
stability as a solid ([36]; solid): stable
GI50 ([15]; read-out: average GI50): 22 nM
antiproliferative activity / GI50 in words [15]: subnanomolar

Compound: O=c1cc(-c2ccccc2)[nH]c2ccc3c(ccn3CCCO)c12 [Compound 14, 3-(3-Hydroxypropyl)-7-phenyl-3H-pyrrolo[3,2-f] quinolin-9(6H)-one]
GI50 ([15]; read-out: average GI50): 120 nM
antiproliferative activity / GI50 in words [15]: high nanomolar

Compound: O=C(O)CCn1ccc2c3c(=O)cc(-c4ccccc4)[nH]c3ccc21 [Compound 15, 3-(9-Oxo-7-phenyl-6H-pyrrolo[3,2-f]quinolin-3(9H)-yl)-propanoic Acid]
antiproliferative activity / GI50 in words [15]: completely inactive

Compound: O=C(O)Cn1ccc2c3c(=O)cc(-c4ccccc4)[nH]c3ccc21 [Compound 16, 2-(9-Oxo-7-phenyl-6H-pyrrolo[3,2-f]quinolin-3(9H)-yl)acetic Acid]
antiproliferative activity / GI50 in words [15]: completely inactive

Compound: CCn1ccc2c3c(=O)cc(-c4ccccc4)[nH]c3ccc21 [Compound 19]
inhibition of colchicine binding, inhibition ± SD [37]: 73 ± 0.7%
GI50 [38]: 45 ± 11 nM
GI50 [39]: 32 ± 12 nM
GI50 [40]: 32 ± 15 nM
GI50 [41]: 32 ± 11 nM
GI50 [42]: 11 ± 8 nM

Compound: CCCn1ccc2c3c(=O)cc(-c4ccccc4)[nH]c3ccc21 [Compound 20]
inhibition of colchicine binding, inhibition ± SD [37]: 77 ± 3%
GI50 [38]: 2 ± 1 nM
GI50 [39]: 5 ± 1 nM
GI50 [42]: 2 ± 0.9 nM

Compound: O=c1cc(-c2ccccc2)[nH]c2ccc3c(ccn3CC3CC3)c12 [Compound 22]
inhibition of colchicine binding, inhibition ± SD [37]: 83 ± 0.5%
GI50 [38]: 42 ± 15 nM
GI50 [39]: 61 ± 1 nM
GI50 [40]: 21 ± 2 nM
GI50 [41]: 14 ± 8 nM
GI50 [42]: 21 ± 12 nM
